Values joined by “and” are separate entries in the source; they are usually repeats but may differ in a detail not shown here. Identical values can stand only once.

The text below walks through data of ChEMBL document CHEMBL1130100, “Stabilized analogs of thymopentin. 3. Evaluation of ketomethylene pseudopeptides for antiarthritic properties” (1997).

Common to all, as to type: functional
In assay [1] the test system is Mus musculus. The assay is described as follows: Extent of paw swelling after treatment with thymopentin-5 (TP-5) compound in mouse type II collagen arthritis at a dosage of 1.0 mg/kg on day 30. Put shortly: (§1)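 DBA/1 Lac mice immunized with bovine type II collagen (100 μg) in Freund's complete adjuvant at four to six back sites, then boosted ip (100 μg) on day 21. Dosing was iv in sterile saline every second day from day 19 through day 40, 12 mice per dose. Each hind paw was measured by caliper. Result given as % of untreated swelling after subtracting age-matched normal paw.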

Assay [2] deals with Mus musculus. Briefly: On set and incidence of arthritis in the Mouse Type II collagen model following 0.5 mg/kg on day 30. An outline of the steps: (§2)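 DBA/1 Lac mice sensitized with bovine type II collagen (100 μg) in Freund's complete adjuvant, ip boost (100 μg) on day 21. Freshly dissolved compound in sterile saline was given iv every second day, day 19 through day 40, groups of 12. A mouse was scored arthritic if erythema or edema was present on any digit, paw or appendage. Incidence reported as number positive of 12.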

Assay [3] has as its system Mus musculus. Briefly: On set and incidence of arthritis in the Mouse Type II collagen model at 0.5 dose mg/kg on day 40, expressed as ratio of number treated to that of control. Put shortly: as §2
Assay [4] relates to Mus musculus. The assay is described as follows: On set and incidence of arthritis in the Mouse Type II collagen model at 0.5 dose mg/kg on day 44, expressed as ratio of number treated to that of control. An outline of the steps:
as §2

Assay [5] concerns Mus musculus. Briefly: On set and incidence of arthritis in the Mouse Type II collagen model at 0.5 dose mg/kg on day 37, expressed as ratio of number treated to that of control. Put shortly: as §2
For assay [6], the system named is Mus musculus. The assay is described as follows: Extent of paw swelling after treatment with thymopentin-5 (TP-5) compound in the Mouse Type II collagen arthritis at a dosage of 1.0 mg/kg on day 44. Put shortly:
as §1

Assay [7] has as its system Mus musculus. Briefly: On set and incidence of arthritis in the Mouse Type II collagen model at 0.5 dose mg/kg on day 37, expressed as number of mice treated out of 12 tested. An outline of the steps: as §2
Assay [8] has as its system Rattus norvegicus. Briefly: extent of paw swelling following treatment with the compound in the rat adjuvant arthritis model observed on day 19 at 0.050 mg/kg dose. Conditions: dose 0.05 mg/kg. An outline of the steps: (§3)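 Rat adjuvant arthritis with iv dosing every second day, starting 2 days before the adjuvant/antigen challenge. Initial doses ranged 0.05 to 0.50 mg/kg, eight rats per dose. Each hind paw was measured by caliper. Swelling minus age-matched normal paw, expressed as % of untreated animals.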

Assay [9] concerns Mus musculus. The assay is described as follows: Extent of paw swelling after treatment with thymopentin-5 (TP-5) compound in the Mouse Type II collagen arthritis at a dosage of 0.01 mg/kg on day 44. Particulars: 0.01 mg/kg. An outline of the steps: as §1
Assay [10] has as its system Rattus norvegicus. The assay is described as follows: extent of paw swelling following treatment with the compound in the rat adjuvant arthritis model observed on day 12 at 0.050 mg/kg dose. Conditions: dose 0.05 mg/kg. Put shortly:
as §3

In assay [11] the test system is Rattus norvegicus. The assay is described as follows: extent of paw swelling following treatment with the compound in the rat adjuvant arthritis model observed on day 16 at 0.050 mg/kg dose. Particulars: dose 0.05 mg/kg. An outline of the steps:
as §3

The test system of assay [12] is Mus musculus. The assay is described as follows: On set and incidence of arthritis in the Mouse Type II collagen model at 0.5 dose mg/kg on day 40, expressed as number of mice treated out of 12 tested. An outline of the steps: as §2
The subject of assay [13] is Mus musculus. Briefly: On set and incidence of arthritis in the Mouse Type II collagen model at 0.5 dose mg/kg on day 44, expressed as number of mice treated out of 12 tested. An outline of the steps:
as §2

For assay [14], the system named is Mus musculus. Briefly: On set and incidence of arthritis in the Mouse Type II collagen model at 0.5 dose mg/kg on day 30, expressed as ratio of number treated to that of control. Put shortly: as §2
Assay [15] has as its system Rattus norvegicus. The assay is described as follows: extent of paw swelling following treatment with the compound in the rat adjuvant arthritis model observed on day 16 at 0.50 mg/kg dose. Particulars: dose 0.5 mg/kg. An outline of the steps:
as §3

Assay [16] deals with Rattus norvegicus. Briefly: extent of paw swelling following treatment with the compound in the rat adjuvant arthritis model observed on day 12 at 0.50 mg/kg dose. Conditions: dose 0.5 mg/kg. Put shortly:
as §3

Assay [17] concerns Rattus norvegicus. The assay is described as follows: extent of paw swelling following treatment with the compound in the rat adjuvant arthritis model observed on day 19 at 0.50 mg/kg dose. Particulars: dose 0.5 mg/kg. Put shortly: as §3
Assay [18] relates to Mus musculus. The assay is described as follows: Extent of paw swelling after treatment with thymopentin-5 (TP-5) compound in the Mouse Type II collagen arthritis at 1 mg/kg on day 30. An outline of the steps:
as §1

As to `CC(CC(=O)[C@H](CC(=O)O)NC(=O)C(CCCCN)NC(=O)[C@@H](N)CCCN=C(N)N)C(=O)NC(Cc1ccccc1)C(=O)O` (stereo in doubt; 3e-A), in the assay on Mus musculus [1] (1 mg/kg), the Paw swelling was 88% and 57% and 73% and 75%. The No. of mice in the assay on Mus musculus [2] (0.5 mg/kg) stood at 5; in the assay on Mus musculus [3], 11; in the assay with Mus musculus [4] it was 12; with Mus musculus [5], 9.

Regarding `CC(C)C(CC(=O)[C@H](CC(=O)O)NC(=O)C(CCCCN)NC(=O)[C@@H](N)CCCN=C(N)N)C(=O)NC(Cc1ccc(O)cc1)C(=O)O` (stereo not given in full), the Paw swelling with Mus musculus [1] turned out to be 100%. The No. of mice is on record as 8 in the assay on Mus musculus [2], 12 in the assay on Mus musculus [3], 12 with Mus musculus [4] and 11 with Mus musculus [5].

Take `CCCC[C@H](NC(=O)[C@@H](N)CCCN=C(N)N)C(=O)N[C@@H](CC(=O)O)C(=O)C[C@H](C)C(=O)O`: the No. of mice in the assay with Mus musculus [2] is recorded as 8; with Mus musculus [3], 11; in the assay on Mus musculus [4], 12; in the assay with Mus musculus [5] it was 11. In the assay with Mus musculus [6], this compound returned a Paw swelling of 100%.

For `CCCC[C@H](NC(=O)[C@@H](N)CCCN=C(N)N)C(=O)N[C@@H](CC(=O)O)C(=O)N[C@H](C(=O)C[C@@H](Cc1ccccc1)C(=O)O)C(C)C` (stereo in doubt; 1c-A), the No. of mice in the assay on Mus musculus [2] (0.5 mg/kg) came to 5; with Mus musculus [7] it was 9; in the assay on Mus musculus [12], 10; in the assay on Mus musculus [13] it was 8. The Paw swelling was 100% in the assay with Rattus norvegicus [8]; 66% and 69% and 70% and 63% in the assay with Mus musculus [9]; 0% in the assay on Rattus norvegicus [10]; 100% with Rattus norvegicus [11].

Compound `CC(C)[C@H](CC(=O)[C@H](CC(=O)O)NC(=O)[C@H](CCCCN)NC(=O)[C@@H](N)CCCN=C(N)N)C(=O)N[C@@H](Cc1ccccc1)C(=O)O` (stereo in doubt; 3a-B) had a Paw swelling in the assay on Mus musculus [1] of 100%. Besides, the No. of mice was found to be 12 in the assay with Mus musculus [3], 12 in the assay on Mus musculus [4], 11 in the assay with Mus musculus [5] and 8 in the assay with Mus musculus [14].

As to `CC(C)C(CC(=O)[C@H](CC(=O)O)NC(=O)C(CCCCN)N(C)C(=O)[C@@H](N)CCCN=C(N)N)C(=O)N[C@@H](Cc1ccccc1)C(=O)O` (stereo not given in full), the Paw swelling with Mus musculus [1] (1 mg/kg) is 100% and 46% and 53%; in the assay with Rattus norvegicus [15], 80%; in the assay with Rattus norvegicus [16], 0%; in the assay on Rattus norvegicus [17], 52%. The No. of mice was 6 in the assay on Mus musculus [2], 4 in the assay with Mus musculus [7], 8 in the assay on Mus musculus [12] and 8 with Mus musculus [13].

Regarding `CC(CC(=O)[C@H](CC(=O)O)NC(=O)C(CCCCN)NC(=O)[C@@H](N)CCCN=C(N)N)C(=O)NC(Cc1ccccc1)C(=O)O` (stereo in doubt; 3e-B), the Paw swelling with Mus musculus [1] (1 mg/kg) is 100% and 68% and 77%. Moreover, the values for the No. of mice with Mus musculus [2] (0.5 mg/kg), with Mus musculus [3] and in the assay with Mus musculus [5] were 10, 10 and 11, respectively.

With `CCCCC(CC(=O)[C@@H](N)CCCN=C(N)N)C(=O)N[C@@H](CC(=O)O)C(=O)NC(C(=O)N[C@@H](Cc1ccccc1)C(=O)O)C(C)C` (stereo not given in full), the No. of mice in the assay with Mus musculus [2] was 3; in the assay with Mus musculus [3] it was 7; with Mus musculus [4], 8; in the assay on Mus musculus [5], 7. The Paw swelling in the assay on Mus musculus [18] amounted to 100%.

Regarding `CCCC[C@H](NC(=O)[C@@H](N)CCCN=C(N)N)C(=O)N[C@@H](CC(=O)O)C(=O)N[C@H](C(=O)C[C@@H](Cc1ccccc1)C(=O)O)C(C)C` (stereo in doubt; 1c-B), the No. of mice in the assay with Mus musculus [2] (0.5 mg/kg) is listed as 8; in the assay on Mus musculus [7] it was 11; with Mus musculus [12], 11; with Mus musculus [13] it was 12. In addition, the Paw swelling with Mus musculus [6] worked out at 100%.
